Source: ChEMBL document CHEMBL3593222, “6-Phenoxy-2-phenylbenzoxazoles, novel inhibitors of receptor for advanced glycation end products (RAGE)” (Bioorg Med Chem, 2015)
Calls of active or inactive are those of the source. The rule behind the calls is not given here.

What was measured:
[1] = test system: Mus musculus; experiment: Antialzheimer activity in APPsw/PS1 transgenic mouse assessed as reduction of total amyloid beta 1-42 level in brain homogenates at 50 mg/kg, po administered every 2 days for 4 weeks by ELISA; format: functional, organism-based
Summary of the method: (§1)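 Male APPsw/PS1 mice, 34 weeks old (n = 4–5), dosed by gavage at 50 mg/kg every 2 days for 4 weeks. Total Aβ1–40 and Aβ1–42 were measured by ELISA kit. Results given as mean ± SD.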

[2] = test system: HT-22; experiment: Neuroprotective activity in mouse HT22 cells assessed as inhibition of amyloid beta-induced cytotoxicity by measuring cell viability at 10 uM after 18 hrs by MTT assay; format: functional; settings: HT-22, 18 h
Summary of the method: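 Aβ peptide was pretreated in HFIP, dried to a film, redissolved in DMSO, and aggregated at 200 µM in PBS for 24 h at 4 °C. HT22 cells (5000/well) were exposed the next day to 2 µM aggregated Aβ plus 10 µM compound for 18 h. Viability was read by MTT at 570 nm, and percent inhibition was calculated against Aβ with vehicle. Triplicate.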

[3] = test system: Mus musculus; experiment: Antialzheimer activity in APPsw/PS1 transgenic mouse assessed as reduction of total amyloid beta 1-40 level in brain homogenates at 50 mg/kg, po administered every 2 days for 4 weeks by ELISA
[4] = test system: Mus musculus; experiment: Antialzheimer activity in APPsw/PS1 transgenic mouse assessed as reduction of total amyloid beta 1-42 level in brain homogenates at 50 mg/kg, po administered every 2 days for 4 weeks by ELISA
[5] = test system: Mus musculus; experiment: Toxicity in APPsw/PS1 transgenic mouse at 50 mg/kg, po administered every 2 days for 4 weeks; format: organism-based; settings: in vivo
[6] = test system: Mus musculus; experiment: Antialzheimer activity in APPsw/PS1 transgenic mouse assessed as reduction of total amyloid beta 1-40 level in brain homogenates at 50 mg/kg, po administered every 2 days for 4 weeks by ELISA; format: functional, organism-based; summary of the method: as §1
[7] = target: Advanced glycosylation end product-specific receptor (Homo sapiens) (UniProt Q15109); experiment: Inhibition of human RAGE-amyloid beta-42 interaction at 4 uM preincubated for 30 mins measured after 1 hr by FRET assay relative to control
Advanced glycosylation end product-specific receptor (Homo sapiens), sequence (Q15109 whole entry): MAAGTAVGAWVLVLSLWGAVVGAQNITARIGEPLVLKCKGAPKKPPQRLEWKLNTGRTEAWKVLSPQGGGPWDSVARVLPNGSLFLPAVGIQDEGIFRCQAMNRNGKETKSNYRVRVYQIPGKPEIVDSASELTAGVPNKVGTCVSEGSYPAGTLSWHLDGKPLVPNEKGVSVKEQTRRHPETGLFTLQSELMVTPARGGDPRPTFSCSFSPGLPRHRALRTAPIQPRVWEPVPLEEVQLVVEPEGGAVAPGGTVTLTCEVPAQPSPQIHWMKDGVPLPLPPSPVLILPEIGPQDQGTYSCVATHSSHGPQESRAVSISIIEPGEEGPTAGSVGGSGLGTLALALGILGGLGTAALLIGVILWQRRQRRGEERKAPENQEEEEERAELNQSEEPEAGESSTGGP
Summary of the method: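 Biotinylated human RAGE (2.5 µg) was premixed with 200 ng Cy3-streptavidin in PBS for 30 min at rt. Aβ42-FITC (50 µL of 40 nM) and compound (50 µL of 4 µM) were then added, in 200 µL final volume with 0.1% DMSO. Fluorescence was read 1 h later. FRET efficiency was computed from donor emission with and without acceptor, and percent inhibition was taken against vehicle. Triplicate.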

[8] = test system: HT-22; experiment: Cytotoxicity against mouse HT22 cells assessed as cell viability at 10 uM after 18 hrs by MTT assay; format: cell-based; settings: ht-22, 18 h, 10 µM
Summary of the method: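 HT22 cells were grown in DMEM with 10% FBS and penicillin/streptomycin at 37 °C in 5% CO2, and seeded at 5000 cells/well. Next day they were exposed to 10 µM compound for 18 h. MTT was then added for 3 h, formazan dissolved in acidic 2-propanol, and OD read at 570 nm. Viability is blank-corrected absorbance relative to control. Run in triplicate.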

inhibition [7]: 40%
Compound: CC(C)(C)OC(=O)N1CCN(CCCOc2ccc(-c3nc4ccc(Oc5ccc(Cl)cc5)cc4o3)cc2)CC1
Activity [1]: Active
inhibition at 10 µM [2]: 65%
Activity [3]: Active
Activity [4]: Active
Activity [5]: Non-toxic
Activity [6]: Active
Activity [8]: Non-toxic
